Measurements published in ChEMBL document CHEMBL1955865, “Synthesis of novel spirooxindole derivatives by one pot multicomponent reaction and their antimicrobial activity” (2012).
≈ marks a conversion by molar mass, not a printed value.

Columns and labels:
Candida albicans [1] = assay: Antifungal activity against Candida albicans MTCC 227 after 48 to 72 hrs by twofold serial dilution method; format: functional
How it was run: (§1)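 Broth two-fold serial dilution, 1000 to 15.62 µg/ml, with compound dissolved in 2% DMSO, in 96-well plates. Filamentous fungal spores came from 10-day SDA slants at 28 °C, and yeast from SDB grown 48 h at 28 °C. Incubation was 48-72 h at 28 °C. MIC was the lowest concentration with no visible fungal growth.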

Botrytis cinerea [2] = assay: Antifungal activity against Botrytis cinerea at 1000 ug/disc after 48 hrs by disc diffusion assay; format: functional; conditions: read-out: IZ
How it was run: (§2)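 Fungal disc diffusion with inoculum from SDA spores (filamentous) or SDB culture (yeast). Test cultures were swabbed on agar, and discs at 1000 µg/disc were left 30 min at room temperature, with a solvent negative control. Plates were incubated 48 h at 27 °C. Zone of inhibition was measured in mm, and the experiment was repeated twice.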

Staphylococcus aureus [3] = assay: Antibacterial activity against Staphylococcus aureus MTCC 96 at 1000 ug/disc after 24 hrs by disc diffusion assay; format: functional; conditions: MTCC 96, 24 h, read-out: IZ
How it was run: (§3)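 Disc diffusion on Mueller Hinton agar. Cultures (about 10^4 CFU/ml) were swabbed on and dried 10 min. Discs loaded at 1000 µg/disc were left 30 min at room temperature for diffusion, with a solvent negative control. Plates were incubated 24 h at 37 °C. Inhibition zones were measured in mm, and the experiment was done twice.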

[4] = tested on: Salmonella enterica subsp. enterica serovar Paratyphi B; assay: Antibacterial activity against Salmonella paratyphi B after 24 hrs by twofold serial dilution method; format: functional
How it was run: (§4)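 Broth microdilution in MHB following the standard bacterial reference method. Compound was dissolved in DMSO (2%) and serially diluted two-fold from 1000 to 15.62 µg/ml in 96-well plates, with an inoculum of about 10^4 CFU/ml. Streptomycin and ciprofloxacin were positive controls. After 24 h at 37 °C, 5 µl of broth was subcultured on MHA. MIC was the lowest concentration without visible growth on agar.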

Micrococcus luteus [5] = assay: Antibacterial activity against Micrococcus luteus after 24 hrs by twofold serial dilution method; format: functional
How it was run: (§5)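 Bacteria grown in Mueller Hinton broth for 24 h at 37 °C and diluted to about 10^4 CFU/ml. Compound in 2% DMSO was serially diluted two-fold (1000 to 15.62 µg/ml) in medium in 96-well plates and inoculated. Plates were incubated 24 h at 37 °C. 5 µl of broth was spotted onto MHA, and MIC was taken as the lowest concentration with no visible growth on agar.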

Staphylococcus aureus [6] = assay: Antibacterial activity against Staphylococcus aureus MTCC 96 after 24 hrs by twofold serial dilution method; format: functional; conditions: MTCC 96, 24 h; how it was run: as §5
Candida albicans [7] = assay: Antifungal activity against Candida albicans MTCC 227 at 1000 ug/disc after 48 hrs by disc diffusion assay; format: functional; conditions: MTCC 227, 48 h, read-out: IZ; how it was run: as §2
[8] = Antifungal activity against Malassezia pachydermatis after 48 to 72 hrs by twofold serial dilution method; format: functional; how it was run: as §1
Proteus vulgaris [9] = assay: Antibacterial activity against Proteus vulgaris MTCC 1771 after 24 hrs by twofold serial dilution method; format: functional; conditions: MTCC 1771, 24 h; how it was run: as §5
[10] = Antifungal activity against Malassezia pachydermatis at 1000 ug/disc after 48 hrs by disc diffusion assay; format: functional; how it was run: as §2
Proteus vulgaris [11] = assay: Antibacterial activity against Proteus vulgaris MTCC 1771 at 1000 ug/disc after 24 hrs by disc diffusion assay; format: functional; conditions: MTCC 1771, 24 h, read-out: IZ; how it was run: as §3
Klebsiella pneumoniae [12] = assay: Antibacterial activity against Klebsiella pneumoniae MTCC 109 after 24 hrs by twofold serial dilution method; format: functional; conditions: MTCC 109, 24 h; how it was run: as §5
Salmonella typhimurium [13] = assay: Antibacterial activity against Salmonella Typhimurium MTCC 1251 at 1000 ug/disc after 24 hrs by disc diffusion assay; format: functional, Salmonella enterica subsp. enterica serovar Typhimurium; conditions: Salmonella enterica, MTCC 1251, 24 h; read-out: IZ; how it was run: as §3
Klebsiella pneumoniae [14] = assay: Antibacterial activity against Klebsiella pneumoniae MTCC 109 at 1000 ug/disc after 24 hrs by disc diffusion assay; format: functional; conditions: MTCC 109, 24 h, read-out: IZ; how it was run: as §3
Micrococcus luteus [15] = assay: Antibacterial activity against Micrococcus luteus at 1000 ug/disc after 24 hrs by disc diffusion assay; format: functional; conditions: read-out: IZ; how it was run: as §3
Staphylococcus aureus [16] = assay: Antibacterial activity against methicillin-resistant Staphylococcus aureus at 1000 ug/disc after 24 hrs by disc diffusion assay; format: functional; conditions: read-out: IZ
How it was run: (§6)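 Disc diffusion on Mueller Hinton agar. Bacteria were grown 24 h at 37 °C in MHB and diluted to about 10^4 CFU/ml, swabbed onto plates and dried 10 min. Discs were loaded at 1000 μg/disc and held 30 min at room temperature for diffusion. Solvent served as negative control. After 24 h at 37 °C, inhibition zones were read in mm; run twice.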

Salmonella typhimurium [17] = assay: Antibacterial activity against Salmonella Typhimurium MTCC 1251 after 24 hrs by two-fold serial dilution method; format: functional, Salmonella enterica subsp. enterica serovar Typhimurium; conditions: Salmonella enterica, MTCC 1251, 24 h; how it was run: as §5
Klebsiella aerogenes [18] = assay: Antibacterial activity against Enterobacter aerogenes MTCC 111 at 1000 ug/disc after 24 hrs by disc diffusion assay; format: functional; conditions: MTCC 111, 24 h, read-out: IZ; how it was run: as §3
Klebsiella aerogenes [19] = assay: Antibacterial activity against Enterobacter aerogenes MTCC 111 after 24 hrs by twofold serial dilution method; format: functional; conditions: MTCC 111, 24 h; how it was run: as §5
Staphylococcus aureus [20] = assay: Antibacterial activity against methicillin-resistant Staphylococcus aureus after 24 hrs by twofold serial dilution method; format: functional; how it was run: as §4
[21] = tested on: Salmonella enterica subsp. enterica serovar Paratyphi B; assay: Antibacterial activity against Salmonella paratyphi B at 1000 ug/disc after 24 hrs by disc diffusion assay; format: functional; conditions: read-out: IZ; how it was run: as §6
Botrytis cinerea [22] = assay: Antifungal activity against Botrytis cinerea after 48 to 72 hrs by twofold serial dilution method; format: functional; how it was run: as §1

Structure (SMILES)	MIC (Candida albicans [1]) [µg/mL]	zone of inhibition at 1000 µg/disc (Botrytis cinerea [2]) [mm]	zone of inhibition at 1000 µg/disc (Staphylococcus aureus [3]) [mm]	MIC [4] [µg/mL]	MIC (Micrococcus luteus [5]) [µg/mL]	MIC (Staphylococcus aureus [6]) [µg/mL]	zone of inhibition at 1000 µg/disc (Candida albicans [7]) [mm]	MIC [8] [µg/mL]	MIC (Proteus vulgaris [9]) [µg/mL]	inhibition zone (IZ) [10] [mm]	zone of inhibition at 1000 µg/disc (Proteus vulgaris [11]) [mm]	MIC (Klebsiella pneumoniae [12]) [µg/mL]	zone of inhibition at 1000 µg/disc (Salmonella typhimurium [13]) [mm]	zone of inhibition at 1000 µg/disc (Klebsiella pneumoniae [14]) [mm]	zone of inhibition at 1000 µg/disc (Micrococcus luteus [15]) [mm]	zone of inhibition at 1000 µg/disc (Staphylococcus aureus [16]) [mm]	MIC (Salmonella typhimurium [17]) [µg/mL]	zone of inhibition at 1000 µg/disc (Klebsiella aerogenes [18]) [mm]	MIC (Klebsiella aerogenes [19]) [µg/mL]	MIC (Staphylococcus aureus [20]) [µg/mL]	further results
Cc1ccc2c(c1)C1(C(=O)N2C)C2=C(CN1C)C(=O)c1ccccc1C2=O (stereo not drawn)	250 (≈ 698 µM)	11	22	500 (≈ 1400 µM)	125 (≈ 349 µM)	15.6 (≈ 43.6 µM)	12	500 (≈ 1400 µM)	125 (≈ 349 µM)	10	16	250 (≈ 698 µM)	22	13	15	14	15.6 (≈ 43.6 µM)	17	62.5 (≈ 174 µM)	125 (≈ 349 µM)	zone of inhibition at 1000 µg/disc [21]: 8 mm; MIC (Botrytis cinerea [22]): 250 µg/mL (≈ 698 µM)
CN1CC2=C(C(=O)c3ccccc3C2=O)C12C(=O)Nc1ccc(I)cc12 (stereo not drawn)	250 (≈ 548 µM)	12	16	500 (≈ 1100 µM)	15.6 (≈ 34.2 µM)	62.5 (≈ 137 µM)	11	125 (≈ 274 µM)	500 (≈ 1100 µM)	14	10	250 (≈ 548 µM)	14	11	15	8	125 (≈ 274 µM)	12	250 (≈ 548 µM)	500 (≈ 1100 µM)	zone of inhibition at 1000 µg/disc [21]: 7 mm; MIC (Botrytis cinerea [22]): 250 µg/mL (≈ 548 µM)
CN1CC2=C(C(=O)c3ccccc3C2=O)C12C(=O)Nc1ccc(Br)cc12 (stereo not drawn)	500 (≈ 1220 µM)	11	20	500 (≈ 1220 µM)	62.5 (≈ 153 µM)	15.6 (≈ 38.2 µM)	10	500 (≈ 1220 µM)	125 (≈ 305 µM)	10	12	500 (≈ 1220 µM)	19	10	17	12	31.2 (≈ 76.4 µM)	16	62.5 (≈ 153 µM)	250 (≈ 611 µM)	zone of inhibition at 1000 µg/disc [21]: 8 mm; MIC (Botrytis cinerea [22]): 250 µg/mL (≈ 611 µM)
CCN1C(=O)C2(C3=C(CN2C)C(=O)c2ccccc2C3=O)c2ccccc21 (stereo not drawn)	500 (≈ 1400 µM)	8	22	500 (≈ 1400 µM)	31.2 (≈ 87.2 µM)	15.6 (≈ 43.6 µM)	10	250 (≈ 698 µM)	62.5 (≈ 174 µM)	11	15	250 (≈ 698 µM)	19	12	18	13	31.2 (≈ 87.2 µM)	12	250 (≈ 698 µM)	250 (≈ 698 µM)	zone of inhibition at 1000 µg/disc [21]: 10 mm; MIC (Botrytis cinerea [22]): 500 µg/mL (≈ 1400 µM)
